Source: ChEMBL document CHEMBL5325428 (Eur J Med Chem, 2023)

Key:
SARS-CoV-2 = test: Antiviral activity against SARS-CoV-2 Wuhan-HU-1 infected in HEK293T cells assessed as inhibition of viral replication incubated for 30 hrs by luciferase reporter gene assay; assay type: functional, organism-based; details: Severe acute respiratory syndrome coronavirus 2, Wuhan-HU-1, HEK-293T
Outline: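 This is a non-infectious Wuhan-Hu-1 replicon system, not infectious virus. Replicon RNA was electroporated into 293T cells, which were then incubated for 30 h with compound at 2, 0.5, 0.1 and 0.02 µM or with 0.1% DMSO. Read-out was luciferase activity. Values are mean ± SD.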

[1] = molecular target: Replicase polyprotein 1ab (Severe acute respiratory syndrome coronavirus 2, UniProt P0DTD1); test: Inhibition of N-terminal His6-tagged full length SARS-CoV-2 3CLpro using FAM-SAVLQ as substrate preincubated with enzyme for 1 hr followed by susbtrate addition and measured after 1 hr by FRET assay
[2] = Cytotoxicity against human HEK293T cells assessed as reduction in cell viability incubated for 72 hrs by CytoTox 96 nonradioactive assay; assay type: toxicity, cell-based, HEK-293T
[3] = Safety index, ratio of CC50 for cytotoxicity against human HEK293T cells to EC50 for antiviral activity against SARS-CoV-2 Wuhan-HU-1 infected in HEK293T cells; assay type: toxicity, cell-based; details: read-out: Ratio CC50/EC50
Outline: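 In vitro safety index was calculated as the 293T CC50 divided by the SARS-CoV-2 replicon EC50.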

[4] = test system: Feline infectious peritonitis virus; test: Antiviral activity against FIPV 1146 infected in CRFK cells assessed as inhibition of viral replication incubated for upto 168 hrs by TCID50 method; assay type: functional, organism-based; details: Alphacoronavirus 1, 1146, CRFK
Outline: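 Crandell-Rees feline kidney cells infected with FIPV-1146; test compounds added to the medium at various concentrations. EC50 was fitted from the dose-dependent inhibition curve with a variable slope. Values are mean ± SD.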

Prothrombin = Prothrombin (Homo sapiens, UniProt P00734); test: Inhibition of human thrombin; assay type: toxicity
Outline: (§1)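 Commercial purified human proteases were assayed following the manufacturers' procedures. IC50 values are mean ± SD.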

chymotrypsin = chymotrypsin (Homo sapiens, UniProt P17538+P40313+Q6GPI1+Q99895); test: Inhibition of human chymotrypsin; assay type: toxicity; outline: as §1
Neutrophil elastase = molecular target: T1, Neutrophil elastase (Homo sapiens, UniProt P08246); test: Inhibition of human neutrophil elastase; assay type: toxicity; outline: as §1
T1 sequence (P08246 whole entry): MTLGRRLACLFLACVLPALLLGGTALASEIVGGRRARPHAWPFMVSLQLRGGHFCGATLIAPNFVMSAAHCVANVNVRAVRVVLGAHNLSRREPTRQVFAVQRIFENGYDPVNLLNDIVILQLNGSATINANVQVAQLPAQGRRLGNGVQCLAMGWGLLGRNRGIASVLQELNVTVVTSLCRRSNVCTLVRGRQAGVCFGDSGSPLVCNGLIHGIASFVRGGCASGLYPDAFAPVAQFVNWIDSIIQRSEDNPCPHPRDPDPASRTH

Cathepsin B = Cathepsin B (Homo sapiens, UniProt P07858); test: Inhibition of human Cathepsin B; assay type: toxicity; outline: as §1
Cathepsin D = Cathepsin D (Homo sapiens, UniProt P07339); test: Inhibition of human Cathepsin D; assay type: toxicity; outline: as §1
Cathepsin D, sequence (P07339 65-162 limits assumed): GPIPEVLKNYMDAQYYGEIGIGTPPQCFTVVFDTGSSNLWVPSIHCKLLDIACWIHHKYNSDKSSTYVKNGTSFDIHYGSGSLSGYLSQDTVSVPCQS
Cathepsin D, sequence (P07339 169-412 limits assumed): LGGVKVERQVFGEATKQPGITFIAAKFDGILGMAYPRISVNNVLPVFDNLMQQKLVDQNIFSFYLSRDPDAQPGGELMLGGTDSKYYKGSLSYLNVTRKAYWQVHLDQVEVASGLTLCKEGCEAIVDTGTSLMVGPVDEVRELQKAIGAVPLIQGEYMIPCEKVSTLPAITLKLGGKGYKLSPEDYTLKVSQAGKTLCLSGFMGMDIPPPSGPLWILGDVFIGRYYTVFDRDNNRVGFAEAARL

Cathepsin G = molecular target: T2, Cathepsin G (Homo sapiens, UniProt P08311); test: Inhibition of human Cathepsin G; assay type: toxicity; outline: as §1
T2 sequence (P08311 whole entry): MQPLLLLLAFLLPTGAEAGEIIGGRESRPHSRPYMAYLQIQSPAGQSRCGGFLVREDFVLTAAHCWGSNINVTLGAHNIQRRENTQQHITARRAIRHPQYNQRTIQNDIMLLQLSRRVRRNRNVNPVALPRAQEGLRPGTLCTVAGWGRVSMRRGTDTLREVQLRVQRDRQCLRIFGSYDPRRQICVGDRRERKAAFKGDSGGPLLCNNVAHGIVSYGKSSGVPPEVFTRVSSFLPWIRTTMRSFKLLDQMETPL

Procathepsin L = Procathepsin L (Homo sapiens, UniProt P07711); test: Inhibition of human Cathepsin L; assay type: toxicity; outline: as §1
Procathepsin L, sequence (P07711 whole entry): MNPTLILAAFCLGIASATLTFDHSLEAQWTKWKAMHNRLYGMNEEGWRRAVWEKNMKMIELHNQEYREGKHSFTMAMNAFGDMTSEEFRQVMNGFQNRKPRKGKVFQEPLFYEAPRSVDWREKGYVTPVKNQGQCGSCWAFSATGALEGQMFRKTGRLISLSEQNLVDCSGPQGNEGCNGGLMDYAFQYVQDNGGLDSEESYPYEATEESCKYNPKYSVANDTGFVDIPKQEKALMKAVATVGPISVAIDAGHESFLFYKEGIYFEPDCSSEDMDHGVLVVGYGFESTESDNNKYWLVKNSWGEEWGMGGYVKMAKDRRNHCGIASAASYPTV

[5] = Inhibition of MERS-CoV 3CLpro using FAM-SAVLQ as substrate preincubated with enzyme for 1 hr followed by susbtrate addition and measured after 1 hr by FRET assay; parameters: species or system Middle East respiratory syndrome-related coronavirus

Compound `[2H]C([2H])(OC(=O)N[C@@H](CC(C)C)C(=O)N[C@H](C=O)C[C@@H]1CCNC1=O)C(C)(C)Oc1ccc(Cl)cc1` has an EC50 (SARS-CoV-2) of 0.015 µM, an IC50 [1] of 0.17 µM and a CC50 at 72 h [2] of over 50 µM. The selectivity ratio [3] was 3330, the EC50 [4] was 0.1 µM and the IC50 (Prothrombin) was over 50 µM. It also gave an IC50 (chymotrypsin) of over 50 µM, an IC50 (Neutrophil elastase) of over 50 µM and an IC50 (Cathepsin B) of 0.8 µM. The IC50 (Cathepsin D) was over 50 µM, the IC50 (Cathepsin G) was over 50 µM and the IC50 (Procathepsin L) was 0.04 µM.
Compound `CC(C)C[C@H](NC(=O)OCC(C)(C)Sc1cccc(Cl)c1)C(=O)N[C@H](C=O)C[C@@H]1CCNC1=O` has an EC50 (SARS-CoV-2) of 0.01 µM, an IC50 [1] of 0.15 µM and an IC50 [5] of 0.11 µM. It also gave a CC50 at 72 h [2] of over 50 µM, a selectivity ratio [3] of 3330 and an EC50 [4] of 0.19 µM. For the same compound, the IC50 (Prothrombin) was over 50 µM, the IC50 (chymotrypsin) was over 50 µM and the IC50 (Neutrophil elastase) was over 50 µM. The IC50 (Cathepsin B) was 1.4 µM, the IC50 (Cathepsin D) was over 50 µM and the IC50 (Cathepsin G) was over 50 µM. It also gave an IC50 (Procathepsin L) of 0.03 µM.
`CC(C)C[C@H](NC(=O)OCC(C)(C)Oc1cccc(Cl)c1)C(=O)N[C@H](C=O)C[C@@H]1CCNC1=O` gave an EC50 (SARS-CoV-2) of 0.013 µM, an IC50 [1] of 0.19 µM and a CC50 at 72 h [2] of over 50 µM. The selectivity ratio [3] was 3330, the EC50 [4] was 0.06 µM and the IC50 (Prothrombin) was over 50 µM. It also gave an IC50 (chymotrypsin) of over 50 µM, an IC50 (Neutrophil elastase) of over 50 µM and an IC50 (Cathepsin B) of 0.9 µM. The IC50 (Cathepsin D) was over 50 µM, the IC50 (Cathepsin G) was over 50 µM and the IC50 (Procathepsin L) was 0.02 µM.
Work on `CC(C)C[C@H](NC(=O)OCC(C)(C)Sc1ccccc1)C(=O)N[C@H](C=O)C[C@@H]1CCNC1=O` yielded an EC50 (SARS-CoV-2) of 0.012 µM, an IC50 [1] of 0.07 µM and an IC50 [5] of 0.08 µM. It also gave a CC50 at 72 h [2] of over 50 µM, a selectivity ratio [3] of 3330 and an EC50 [4] of 0.08 µM. It also gave an IC50 (Prothrombin) of over 50 µM, an IC50 (chymotrypsin) of over 50 µM and an IC50 (Neutrophil elastase) of over 50 µM. For the same compound, the IC50 (Cathepsin B) was 1.9 µM, the IC50 (Cathepsin D) was over 50 µM and the IC50 (Cathepsin G) was over 50 µM. It also gave an IC50 (Procathepsin L) of 0.03 µM.
`[2H]C([2H])(OC(=O)N[C@@H](CC(C)C)C(=O)N[C@H](C=O)C[C@@H]1CCNC1=O)C(C)(C)Sc1ccccc1` gave an EC50 (SARS-CoV-2) of 0.011 µM, an IC50 [1] of 0.2 µM and an IC50 [5] of 0.06 µM. For the same compound, the CC50 at 72 h [2] was over 50 µM, the selectivity ratio [3] was 3330 and the EC50 [4] was 0.1 µM. The IC50 (Prothrombin) was over 50 µM, the IC50 (chymotrypsin) was over 50 µM and the IC50 (Neutrophil elastase) was over 50 µM. The IC50 (Cathepsin B) was 2 µM, the IC50 (Cathepsin D) was over 50 µM and the IC50 (Cathepsin G) was over 50 µM. It also gave an IC50 (Procathepsin L) of 0.03 µM.
